Laboratory results published in ChEMBL document CHEMBL4831496, “Noncovalent EGFR T790M/L858R inhibitors based on diphenylpyrimidine scaffold: Design, synthesis, and bioactivity evaluation for the treatment of NSCLC” (Eur J Med Chem, 2021).

Columns and labels:
[1] = biological target: Epidermal growth factor receptor (Homo sapiens, UniProt P00533, L858R/T790M); assay: Inhibition of EGFR L858R/T790M double mutant (unknown origin) measured after 60 mins by ADP-Glo kinase based luminescence assay
[2] = biological target: Epidermal growth factor receptor (Homo sapiens, UniProt P00533); assay: Inhibition of wild type EGFR (unknown origin) measured after 60 mins by ADP-Glo kinase based luminescence assay
Sequence of Epidermal growth factor receptor (Homo sapiens, UniProt P00533) (P00533 whole entry): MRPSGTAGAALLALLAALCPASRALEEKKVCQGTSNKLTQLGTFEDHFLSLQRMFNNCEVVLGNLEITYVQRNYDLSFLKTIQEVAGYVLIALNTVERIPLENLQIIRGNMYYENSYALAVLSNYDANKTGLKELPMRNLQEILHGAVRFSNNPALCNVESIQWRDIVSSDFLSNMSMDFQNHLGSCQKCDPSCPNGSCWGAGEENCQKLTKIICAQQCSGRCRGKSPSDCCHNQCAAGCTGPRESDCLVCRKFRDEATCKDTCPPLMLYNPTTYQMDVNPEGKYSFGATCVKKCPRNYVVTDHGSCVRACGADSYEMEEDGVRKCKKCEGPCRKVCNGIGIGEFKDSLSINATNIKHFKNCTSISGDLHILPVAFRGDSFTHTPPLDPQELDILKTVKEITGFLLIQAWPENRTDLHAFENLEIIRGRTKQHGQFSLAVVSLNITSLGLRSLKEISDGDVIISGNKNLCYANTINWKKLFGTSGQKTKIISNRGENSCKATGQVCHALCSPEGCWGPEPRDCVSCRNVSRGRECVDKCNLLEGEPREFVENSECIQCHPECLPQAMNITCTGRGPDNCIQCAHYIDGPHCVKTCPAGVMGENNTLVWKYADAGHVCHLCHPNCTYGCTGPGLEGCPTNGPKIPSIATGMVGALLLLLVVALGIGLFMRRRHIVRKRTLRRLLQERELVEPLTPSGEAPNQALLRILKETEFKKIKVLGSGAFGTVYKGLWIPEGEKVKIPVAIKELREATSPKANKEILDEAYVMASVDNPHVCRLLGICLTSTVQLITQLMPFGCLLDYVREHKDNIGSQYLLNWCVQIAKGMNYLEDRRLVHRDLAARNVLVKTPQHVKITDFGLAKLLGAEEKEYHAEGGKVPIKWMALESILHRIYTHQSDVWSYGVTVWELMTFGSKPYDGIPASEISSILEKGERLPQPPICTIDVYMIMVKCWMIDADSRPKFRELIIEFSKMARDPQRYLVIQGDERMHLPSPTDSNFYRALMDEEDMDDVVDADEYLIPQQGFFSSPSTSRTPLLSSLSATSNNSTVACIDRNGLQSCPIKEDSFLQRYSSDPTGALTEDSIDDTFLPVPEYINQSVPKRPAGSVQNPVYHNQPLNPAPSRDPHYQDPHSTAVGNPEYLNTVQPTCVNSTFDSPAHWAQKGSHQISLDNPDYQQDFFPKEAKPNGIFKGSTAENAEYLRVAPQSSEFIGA

[3] = test system: NCI-H1975; assay: Antiproliferative activity against human NCI-H1975 cells harboring EGFR L858R/T790M mutant assessed as reduction in cell viability incubated for 72 hrs by CCK8 assay; assay type: functional, cell-based; conditions: NCI-H1975, 72 h
In short: (§1)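 Cells kept as monolayers at 37 °C, 5% CO2, seeded 3000-4000/well for 12 h, then exposed to compounds for 72 h. CCK-8 added for 1-2 h at 37 °C, absorbance read at 450 nm. Each dose run in triplicate, experiment repeated at least three times. IC50 taken from dose-response curves.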

[4] = test system: A-431; assay: Cytotoxicity against human A-431 cells harboring wild type EGFR assessed as reduction in cell viability incubated for 72 hrs by CCK8 assay; assay type: cell-based; conditions: A-431, 72 h; in short: as §1
[5] = test system: A549; assay: Antiproliferative activity against human A549 cells harboring KRAS G12S mutant assessed as reduction in cell viability incubated for 72 hrs by CCK8 assay; assay type: functional, cell-based; conditions: A549, 72 h; in short: as §1
[6] = Cytotoxicity against human HBE cells assessed as reduction in cell viability incubated for 72 hrs by CCK8 assay; assay type: cell-based; in short: as §1
[7] = test system: ASPC1; assay: Antiproliferative activity against human ASPC1 cells assessed as reduction in cell viability incubated for 72 hrs by CCK8 assay; assay type: functional, cell-based; conditions: ASPC1, 72 h; in short: as §1
[8] = test system: NCI-H23; assay: Antiproliferative activity against human NCI-H23 cells harboring KRAS mutant assessed as reduction in cell viability incubated for 72 hrs by CCK8 assay; assay type: functional, cell-based; conditions: NCI-H23, 72 h; in short: as §1
[9] = test system: L02; assay: Antiproliferative activity against human L02 cells assessed as reduction in cell viability incubated for 72 hrs by CCK8 assay; assay type: cell-based; conditions: L02, 72 h
[10] = Selectivity index, ratio of IC50 for human A-431 cells harboring wild type EGFR (unknown origin) to IC50 for human NCI-H1975 cells harboring EGFR L858R/T790M mutant

Sequence of Epidermal growth factor receptor (Homo sapiens, UniProt P00533, L858R/T790M) (P00533 25-1210 T790M/L858R limits assumed): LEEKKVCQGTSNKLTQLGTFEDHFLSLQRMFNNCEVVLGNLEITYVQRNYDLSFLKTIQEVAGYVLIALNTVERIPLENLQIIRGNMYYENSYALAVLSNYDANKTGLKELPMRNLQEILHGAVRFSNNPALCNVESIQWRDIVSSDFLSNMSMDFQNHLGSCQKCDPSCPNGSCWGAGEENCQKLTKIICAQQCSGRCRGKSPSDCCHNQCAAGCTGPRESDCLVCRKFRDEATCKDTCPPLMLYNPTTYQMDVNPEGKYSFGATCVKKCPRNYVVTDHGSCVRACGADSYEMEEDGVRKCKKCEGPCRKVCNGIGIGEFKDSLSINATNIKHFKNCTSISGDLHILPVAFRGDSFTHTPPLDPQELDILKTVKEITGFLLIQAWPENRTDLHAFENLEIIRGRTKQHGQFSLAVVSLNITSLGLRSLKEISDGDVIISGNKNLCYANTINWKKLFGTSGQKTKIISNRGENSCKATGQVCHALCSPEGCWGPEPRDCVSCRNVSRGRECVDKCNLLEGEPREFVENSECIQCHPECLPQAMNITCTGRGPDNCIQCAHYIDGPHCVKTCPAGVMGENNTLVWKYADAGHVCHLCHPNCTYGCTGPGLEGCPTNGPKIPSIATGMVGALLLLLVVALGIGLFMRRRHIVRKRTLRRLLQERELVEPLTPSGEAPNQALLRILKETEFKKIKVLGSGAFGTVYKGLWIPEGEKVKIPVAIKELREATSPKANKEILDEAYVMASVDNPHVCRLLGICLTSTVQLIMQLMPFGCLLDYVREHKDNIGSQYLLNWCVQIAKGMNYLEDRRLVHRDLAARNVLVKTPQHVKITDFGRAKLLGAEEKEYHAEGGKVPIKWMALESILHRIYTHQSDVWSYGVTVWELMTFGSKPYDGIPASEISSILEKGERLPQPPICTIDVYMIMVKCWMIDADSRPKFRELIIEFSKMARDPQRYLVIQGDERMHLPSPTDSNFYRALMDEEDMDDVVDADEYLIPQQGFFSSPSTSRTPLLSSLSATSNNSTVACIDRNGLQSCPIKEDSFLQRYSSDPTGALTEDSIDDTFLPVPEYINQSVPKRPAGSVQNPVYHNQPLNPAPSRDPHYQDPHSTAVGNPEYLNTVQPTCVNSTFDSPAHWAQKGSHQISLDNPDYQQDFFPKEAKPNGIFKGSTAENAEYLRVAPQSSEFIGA

For `O=C(NO)c1ccccc1Nc1nc(Nc2ccc(CN3CCOCC3)cc2)ncc1Cl`, the IC50 [1] was 98.8 nM, the IC50 [2] was 4.5 nM and the IC50 [3] was < 78.1 nM. The IC50 [4] was 2430 nM, the IC50 [5] was < 78 nM and the IC50 [6] was 29100 nM. The IC50 [7] was < 156 nM, the IC50 [8] was 554 nM and the IC50 [9] was < 1250 nM. For the same molecule, the “Ratio IC50” value [10] was >31.08.
With `CNC(=O)c1ccccc1Nc1nc(Nc2ccc(CN3CCC(C(=O)NO)CC3)cc2)ncc1Cl` the IC50 [1] was 117 nM, the IC50 [2] was 1.09 nM and the IC50 [3] was 245 nM. It also gave an IC50 [4] of 1160 nM, an IC50 [5] of 245 nM and an IC50 [6] of 15900 nM. It also gave an IC50 [7] of 374 nM, an IC50 [8] of 8420 nM and an IC50 [9] of 1280 nM. The “Ratio IC50” value [10] was 4.72.
With `O=C(NO)c1ccccc1Nc1nc(Nc2ccc(OCCCN3CCOCC3)cc2)ncc1Cl` the IC50 [1] was 64.8 nM, the IC50 [2] was 1.25 nM and the IC50 [3] was 321 nM. For the same molecule, the IC50 [4] was 1400 nM, the IC50 [5] was 321 nM and the IC50 [6] was 26500 nM. For the same molecule, the IC50 [7] was 1230 nM, the IC50 [8] was 665 nM and the IC50 [9] was 1730 nM. For the same molecule, the “Ratio IC50” value [10] was 4.38.
Molecule `O=C(CN1CCOCC1)Nc1ccc(Nc2ncc(Cl)c(Nc3ccccc3C(=O)NO)n2)cc1` has an IC50 [1] of 113 nM, an IC50 [2] of 126 nM and an IC50 [3] of 385 nM. The IC50 [4] was 1530 nM, the IC50 [5] was 385 nM and the IC50 [6] was > 40000 nM. The IC50 [7] was 750 nM, the IC50 [8] was 1740 nM and the IC50 [9] was 2110 nM. For the same molecule, the “Ratio IC50” value [10] was 3.98.
Work on `O=C(NO)c1ccccc1Nc1nc(Nc2ccc(OCC(=O)N3CCOCC3)cc2)ncc1Cl` yielded an IC50 [1] of 16 nM, an IC50 [2] of 57.3 nM and an IC50 [3] of 129 nM. The IC50 [4] was 670 nM, the IC50 [5] was 129 nM and the IC50 [6] was 20200 nM. It also gave an IC50 [7] of 530 nM, an IC50 [8] of 820 nM and an IC50 [9] of 4810 nM. For the same molecule, the “Ratio IC50” value [10] was 5.19.
For `O=C(NO)c1ccccc1Nc1nc(Nc2ccc(N3CCOCC3)cc2)ncc1Cl`, the IC50 [1] was 116 nM, the IC50 [2] was 169 nM and the IC50 [3] was 109 nM. The IC50 [4] was 1580 nM, the IC50 [5] was 109 nM and the IC50 [6] was > 40000 nM. It also gave an IC50 [7] of 1410 nM, an IC50 [8] of 801 nM and an IC50 [9] of 2190 nM. The “Ratio IC50” value [10] was 14.46.
In the case of `O=C(O)c1ccccc1Nc1nc(Nc2ccc(OCC(=O)N3CCOCC3)cc2)ncc1Cl`, the IC50 [1] is reported as 199 nM, the IC50 [2] is reported as 81.4 nM and the IC50 [3] is reported as > 10000 nM. For the same molecule, the IC50 [9] was 15500 nM.
Work on `CNC(=O)c1ccccc1Nc1nc(Nc2ccc(OCCCN3CCC(C(=O)NO)CC3)cc2)ncc1Cl` yielded an IC50 [1] of 45 nM, an IC50 [2] of 46.7 nM and an IC50 [3] of 156 nM. The IC50 [4] was 448 nM, the IC50 [5] was 156 nM and the IC50 [6] was 8570 nM. The IC50 [7] was < 156 nM, the IC50 [8] was 2110 nM and the IC50 [9] was < 1250 nM. The “Ratio IC50” value [10] was 2.88.
`CN1CCN(CCOc2ccc(Nc3ncc(Cl)c(Nc4ccccc4C(=O)NO)n3)cc2)CC1` gave an IC50 [1] of 6.82 nM, an IC50 [2] of 0.763 nM and an IC50 [3] of 822 nM. The IC50 [4] was 692 nM, the IC50 [5] was 203 nM and the IC50 [6] was 29800 nM. It also gave an IC50 [7] of 244 nM, an IC50 [8] of 642 nM and an IC50 [9] of 1950 nM. The “Ratio IC50” value [10] was 0.84.
In the case of `CNC(=O)c1ccccc1Nc1nc(Nc2ccc(NC(=O)CN3CCOCC3)c(C)c2)ncc1Cl`, the IC50 [1] is reported as 3.89 nM and the IC50 [3] is reported as 333 nM.
For `CCOC(=O)c1ccccc1Nc1nc(Nc2ccc(OCC(=O)N3CCOCC3)cc2)ncc1Cl`, the IC50 [1] was 0.245 nM, the IC50 [2] was 32 nM and the IC50 [3] was 2900 nM. For the same molecule, the IC50 [9] was 30200 nM.
Work on `CNC(=O)c1ccccc1Nc1nc(Nc2ccc(N3CCC(C(=O)NO)CC3)cc2)ncc1Cl` yielded an IC50 [1] of 49.9 nM, an IC50 [2] of 119 nM and an IC50 [3] of 329 nM. It also gave an IC50 [4] of 127 nM, an IC50 [5] of 329 nM and an IC50 [6] of 12600 nM. It also gave an IC50 [7] of 499 nM, an IC50 [8] of 1540 nM and an IC50 [9] of 1730 nM. The “Ratio IC50” value [10] was 0.39.
With `CN1CCN(c2ccc(Nc3ncc(Cl)c(Nc4ccccc4C(=O)NO)n3)cc2)CC1` the IC50 [1] was 68.8 nM, the IC50 [2] was 6.56 nM and the IC50 [3] was < 78.1 nM. The IC50 [4] was 253 nM, the IC50 [5] was < 78 nM and the IC50 [6] was 22600 nM. For the same molecule, the IC50 [7] was < 156 nM, the IC50 [8] was 217 nM and the IC50 [9] was < 1250 nM. For the same molecule, the “Ratio IC50” value [10] was >3.24.
For `O=C(COc1ccc(Nc2ncc(Cl)c(Nc3ccccc3C(=O)NO)n2)cc1)NO`, the IC50 [1] was 65.4 nM, the IC50 [2] was 50.2 nM and the IC50 [3] was 1110 nM. The IC50 [4] was 2060 nM, the IC50 [5] was 1110 nM and the IC50 [6] was > 40000 nM. For the same molecule, the IC50 [7] was 1580 nM, the IC50 [8] was 6400 nM and the IC50 [9] was 7870 nM. For the same molecule, the “Ratio IC50” value [10] was 1.86.
